Measurements as given in publication PMC3983356 (The Journal of Physical Chemistry. B, 2014).
“And” between values parts separate entries of the source, which are not always exact repeats. Identical values can stand only once. Like-named read-outs stand apart in the source and are kept apart here.

Columns and labels:
[1] = Critical micelle concentration by DPH fluorimetric method; assay type: physicochemical
Summary of the method: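 Fluorimetric CMC determination: 10 μL of 1 mM diphenylhexatriene (DPH) in tetrahydrofuran added to test detergent serially diluted in ECS (pH 7.45, HEPES-buffered saline with glucose). Excitation 358 nm, emission scanned 400–500 nm. CMC taken at the sharp rise in fluorescence as DPH enters micelles.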

HEK 293A cells [2] = assay: Ensemble whole cell patch clamp; assay type: cell-based; settings: for change in membrane conductivity compared to ECS controls: 0.004 and 0.04 mM SDS, 0.0001 and 0.001 mM CTAB; for concentration at which increased membrane permeability is induced: current change 900 s after exposure, superfusion
HEK293A cells = assay: XTT assay; assay type: cell-based; settings: 20 min
Summary of the method: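 HEK293A cells were seeded at 100000 cells/well and incubated overnight at 37 °C, 5% CO2. Cells were exposed 20 min to test compound in ECS, or to ECS alone, then the supernatant was replaced with PBS. XTT reagent (solution A:B, 50:1) was added and incubated 2 h at 37 °C. A490 minus A690 was read, and % viability was expressed relative to ECS-treated cells.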

HEK 293A cells [3] = assay type: cell-based; settings: for reversal of increased conductivity at end of experiment (600 s): 0.2 mM SDS 30 s exposure, 0.1 mM CTAB 10 s, 0.137 mM ORB 10 s; for reversibility of increased permeability induced within 10 s of exposure: 0.2 mM SDS, 0.1 mM CTAB, 0.137 mM ORB, 15 min after exposure
Summary of the method: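 IonFlux 16 whole-cell patch clamp of HEK 293A cells in ECS at sub-solubilising test concentrations, applied for 10, 30 or 300 s. Exposure was followed by ECS perfusion for 900 s. Membrane current was tracked for reversal. Controls were ECS alone or ECS + 5% DMSO, the vehicle for the rhodamine lipid probe.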

HEK 293A cells [4] = assay type: cell-based; settings: for Dw ± standard error (detergent in water, intercept): quiescent, onset of increased permeability; for partition constant K [lower bound, upper bound]: range from error in Rb and intercept
Summary of the method: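 HEK 293A cells (passages 12–17) detached with detachin, rested in serum-free medium, then 1.5, 5, 10 or 15 million cells in ECS incubated 15 min with graded detergent. Cells were pelleted at 1000 rpm, resuspended in ECS and patched on an IonFlux 16 ensemble whole-cell system with K-aspartate intracellular solution. Time-averaged current over the first 4 min served as the permeability read-out. Detergent giving a 1 nA rise ×15 estimated the onset. Onset concentration vs lipid concentration was fitted linearly: slope Rb, intercept Dw.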

HEK 293A cells [5] = assay: Quiescent partitioning experiment with trypan blue assay; assay type: cell-based; settings: range from error estimate
Summary of the method: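 Cationic detergent only. HEK 293A cells in ECS were pretreated 15 min with graded detergent concentrations as in the patch-clamp partitioning protocol. Trypan blue exclusion, not patch clamp, served as the membrane-permeability marker. Onset concentration was plotted against cellular lipid concentration and fitted linearly (slope Rb, intercept Dw). K was derived from R and Dw and reported as a range.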

[6] = POPC vesicles; cited from earlier work
[7] = POPC/POPG vesicles; cited from earlier work
[8] = depending on size, composition of vesicles and temperature; cited from earlier work
HEK 293A cells [9] = assay: Fluorescence microscopy of patched cells; assay type: cell-based; settings: ORB at all three concentrations, 10 min
[10] = 0.004–0.04 mM SDS, 0.0001–0.001 mM CTAB
[11] = 0.2 and 2 mM SDS, 0.1, 1 and 10 mM CTAB, 0.035, 0.14 and […] ORB
[12] = 2 mM SDS, 1 and 10 mM CTAB, 1.37 mM ORB
[13] = 0.004–0.2 mM SDS, 0.001–0.1 mM CTAB, 0.0137–0.137 mM ORB

Row | SMILES | critical micelle concentration (CMC) in ECS [1] | CMC in water [1] | time of onset of current increase after compound release (HEK 293A cells [2]; 0.2 mM SDS, 0.1 mM CTAB) | group of current traces (HEK 293A cells [2]; 0.2 mM SDS, 0.1–10 mM CTAB) | time of onset of current increase after compound release (HEK 293A cells [2]; 2 mM SDS, 1 mM CTAB) | change in membrane conductivity compared to ECS controls (HEK 293A cells [2]) | group of current traces (HEK 293A cells [2]; [10]) | change in membrane current compared to ECS controls (HEK 293A cells [2]; [11]) | concentration at which increased membrane permeability is induced (HEK 293A cells [2]) | metabolic activity of exposed cells (XTT) (HEK293A cells; [12]) | metabolic activity of exposed cells (XTT) (HEK293A cells; [13]) | reversal of increased conductivity at end of experiment (600 s) (HEK 293A cells [3]) | reversibility of increased permeability induced within 10 s of exposure (HEK 293A cells [3]) | Dw ± standard error (detergent in water, intercept) (HEK 293A cells [4]) | partition constant K [lower bound, upper bound] (HEK 293A cells [4]) | partition constant K [6] | also measured
1 | CCCCCCCCCCCCCCCC[N+](C)(C)C [CTAB, cetyltrimethylammonium bromide] | 0.03 to 0.06 mM and ~0.06 mM | 1 to 2 mM | 2 to 3 s and 1 to 3 s | 2 | 1 s | did not cause a change in conductance | 1 | rapid increase in membrane current | 10 µM | reduced metabolic activity | do not show a loss in metabolic activity | not reversed | not reversible for over 15 min | 4.2 ± 2.8 | 29000–476000 M^–1 | 350000 M^–1 | current eventually reached as fraction of open channel current (HEK 293A cells [2]; 0.01 mM CTAB): 1/3; change in membrane current compared to ECS controls (HEK 293A cells [2]; 0.01 mM CTAB (below CMC)): slow increase in current; time of onset of current increase after compound release (HEK 293A cells [2]; 10 mM CTAB): 1 s; partition constant K range (trypan blue assay) (HEK 293A cells [5]): 37000 to 67000 M^–1
2 | CCCCCCCCCCCCOS(=O)(=O)[O-].[Na+] [SDS, sodium dodecyl sulfate] | 0.8 to 1 mM and ~0.8 mM | 6 to 8 mM | 2 to 3 s | 2 | 1 s | does not result in an increase in conductivity | 1 | initial sharp increase in current | 200 µM | reduced metabolic activity | do not show a loss in metabolic activity | not reversed | not reversible for over 15 min | 29 ± 10 | 16300–39200 M^–1 | 33000 M^–1 | duration of initial change in current (HEK 293A cells [2]; 0.2 mM SDS): 3 to 4 s; duration of subsequent slow current increase (HEK 293A cells [2]; 0.2 mM SDS): 67 ± 25 s; current reached at the end of 15 min (HEK 293A cells [2]; 0.2 mM SDS, total current of 20 cells): ~50 nA; final current level (HEK 293A cells [2]; 2 mM SDS): eventually reached open channel current levels; group of current traces (HEK 293A cells [2]; 2 mM SDS): 3; time to reach open channel current (HEK 293A cells [2]; 2 mM SDS, except one trace that took 871 s): 120 ± 61 s; time within which large and sudden increase in conductivity occurs (HEK 293A cells [2]; 0.2 and 2 mM SDS): 1 to 3 s; partition constant K [7]: 37000 M^–1; partition constant K [8]: 12500 to 70000 M^–1
3 | CCCCCCCCCCCCCCCCCCOC(=O)c1ccccc1-c1c2ccc(=[N+](CC)CC)cc-2oc2cc(N(CC)CC)ccc12.[Cl-] [ORB, octadecyl rhodamine B] |  |  |  |  |  |  |  | increased the membrane current significantly |  | reduced metabolic activity | do not show a loss in metabolic activity | not reversed | not reversible for over 15 min | 7.3 ± 3.1 | 24000–99000 M^–1 |  | change in membrane current compared to controls (HEK 293A cells [2]; 0.014 (0.0137) mM ORB): significantly different from the ECS control but not 0.007 mM ORB; state of cells after ORB exposure (ORB fluorescence) (HEK 293A cells [9]): fluorescent and intact
